Data as given in ChEMBL document CHEMBL1141616, “Structure-activity relationships in the inhibition of monoamine oxidase B by 1-methyl-3-phenylpyrroles” (Bioorg Med Chem, 2008).
Active and inactive are the calls of the source. No cut-off for these calls is given here.

Key:
Bos taurus = species on record: Bos taurus; assay: Inhibition of beef liver mitochondrial MAOB at 200 uM
[1] = Inhibition of baboon liver mitochondrial MAOB; set-up: species or system Papio hamadryas
Papio hamadryas = species on record: Papio hamadryas; assay: Inhibition of baboon liver mitochondrial MAOB at 5.20 uM
In short: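 Time-dependence test: baboon liver mitochondria (0.3 mg protein/mL) were preincubated with inhibitor at 5.20 µM in 100 mM sodium phosphate, pH 7.4, for 0, 15, 30 and 60 min at 37 °C. This was then diluted to 0.15 mg protein/mL with 90 µM MMTP, giving a final inhibitor concentration of 2.60 µM. Incubated 15 min at 37 °C, stopped with perchloric acid, and MMDP⁺ was measured.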

| SMILES | Activity (Bos taurus) | Ki [1] | Activity (Papio hamadryas) |
| --- | --- | --- | --- |
| COc1ccc(-c2ccn(C)c2)cc1 | inactive | 36.5 µM | – |
| Cn1ccc(-c2ccccc2)c1 | inactive | 118 µM | – |
| Cc1ccc(-c2ccn(C)c2)cc1 | inactive | 22.5 µM | – |
| Cn1ccc(-c2cccc(F)c2)c1 | inactive | 38.9 µM | – |
| Cc1cccc(-c2ccn(C)c2)c1 | inactive | 56 µM | – |
| COc1cccc(-c2ccn(C)c2)c1 | inactive | 41.7 µM | – |
| Cn1ccc(-c2ccc(F)cc2)c1 | inactive | 31 µM | – |

Now those with a lower Ki [1], led by results:

| Activity (Bos taurus) | Ki [1] | Activity (Papio hamadryas) | SMILES |
| --- | --- | --- | --- |
| inactive | 14.3 µM | – | Cn1ccc(-c2cccc(Br)c2)c1 |
| inactive | 18.4 µM | – | Cn1ccc(-c2ccc(Cl)cc2)c1 |
| inactive | 1.3 µM | Active | Cn1ccc(-c2ccc(C(F)(F)F)cc2)c1 |
| inactive | 6.55 µM | – | Cn1ccc(-c2cccc(C(F)(F)F)c2)c1 |
| inactive | 20.9 µM | – | Cn1ccc(-c2cccc(Cl)c2)c1 |
| inactive | 6.65 µM | – | Cn1ccc(-c2ccc(Br)cc2)c1 |
